# Results from ChEMBL document CHEMBL4513216, “Probing the Open Global Health Chemical Diversity Library for Multistage-Active Starting Points for Next-Generation Antimalarials” (ACS Infect Dis, 2020).
# Test: Toxicity liver stage against HepG2, at 10uM
# Format: cell-based
# Design: test concentration 10 uM, cell line HepG2-A16-CD81EGFP
# Conditions: human, HepG2-A16-CD81EGFP cells; read-out: INHIBITION
# Method in brief: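 Uninfected HepG2-A16-CD81EGFP cells, 3 × 10^3 per well, 1536-well, plated on prespotted compound at 10 μM final, parasite-free screening media added to match infected plates; puromycin 10 μM positive, DMSO 0.5% negative; run in parallel with 48 h PbLuc assay at 37 °C, 5% CO2; viability by CellTiter-Glo luminescence, normalized to controls.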
row,SMILES,cytotoxicity at 10 µM [%]
1,CCNC(=O)NC(=O)CNC(C)(CC)c1nccs1 (configuration not stated),7.93
2,CC(c1nc(C2CC2)no1)N1CCN(CCOCC(F)(F)F)CC1 (configuration not stated),-8.6
3,N#CCCN(CCN1CCOCC1)Cc1ccc(F)c(Br)c1,-5.01
4,Cc1n[nH]c(C)c1C1COCCN1C(=O)c1ccccc1 (configuration not stated),-3.94
5,Cc1ccc(-c2nc(C(=O)N3CCOCC3)cs2)c(C)c1,0.22
6,COc1cccc(N2CCN(C(=O)c3ccc(=O)n(C)c3)CC2)c1,-7.81
7,CCc1nc(CN2CCCN(C(=O)c3cccn3C)CC2)cs1,3.41
8,Cc1nc(CN2CCCC(N(C)Cc3nnsc3Cl)C2)no1 (configuration not stated),-4.36
9,COCCN(Cc1ccco1)c1ncc(C#N)cc1Cl,-2.66
10,COCCNC(=O)Cn1ccc2ccc(F)cc21,2.14
11,CC(=O)N1CCN(c2cc(CCN)nc(C3CC3)n2)CC1,-26.2
12,O=C(CCCn1ccnc1)N[C@H]1CN(C2CCCC2)C[C@@H]1C1CC1,7.69
13,Cc1nn(C)cc1-c1ccnc(N2CCSCC2)n1,3.47
14,Cc1ccc(C(C(=O)NCc2cc(C)[nH]n2)N(C)C)cc1 (configuration not stated),-0.671
15,COc1cccc2c(=O)n(C3CCNCC3)cnc12,-53.4
16,Cc1cc(C(=O)Nc2ccc(N3CCCC3)cn2)ccc1-n1cncn1,19.8
17,Cc1[nH]nc(CCC(=O)NCC2CCN(C3CCCCC3)C2)c1C (configuration not stated),-5.08
18,Cc1cnn(CC2CCCN2CC(=O)Nc2cc(C(C)(C)C)no2)c1 (configuration not stated),-7.76
19,Cc1csc(N2CCCN(C(=O)c3cnns3)CC2)n1,5.92

row,SMILES,cytotoxicity at 10 µM [%]
1,CC(OCC1CC1)C(=O)Nc1ncccc1I (configuration not stated),12.1
2,CNc1ccc(C)cc1C(=O)N1CCCC2(CCNC2)C1 (configuration not stated),-6.63
3,CCN(Cc1nc(C(C)C)no1)Cc1cccs1,-8.57
4,O=C(c1c(F)cccc1F)N1CCC[C@@H]1Cn1c(=O)oc2ccccc21,4.42
5,COCCCN1CCCCC12CC(=O)N(Cc1ccccn1)C2 (configuration not stated),1.95
6,Cc1nc2c(N3CCC(O)(Cn4ccnc4)CC3)ncnc2o1,6.35
7,CC(C)CC(C)(CNC(=O)c1cnccn1)NC(=O)c1cnccn1 (configuration not stated),-2.71
8,Fc1ccccc1Cn1c(C2CCNCC2)cc2cccnc21,1.25
9,CC(=O)N1CCN(c2ccc3ccc(C(=O)NC4CCCC4)cn23)CC1,8.15
10,CS(=O)(=O)N[C@@H]1CCO[C@]2(CCN(C(=O)c3cscn3)C2)C1,-67.2
11,CNC(=O)CN1C(=O)CCC12CCCN(Cc1cccc(F)c1)C2 (configuration not stated),-5.51
12,CN(C(=O)C1(C#N)CCCCC1)c1nccs1,0.658
13,Cc1cncnc1C1CCN(CC2CC2)CC1,-1.06
14,CC(C)N(C)Cc1cnc2n1CCN(Cc1cccc(C#N)c1)C2,7.48
15,CCn1ncc2c1CCCC2NCC1=Cc2ccccc2OC1 (configuration not stated),-4.31
16,Cc1ccc(CCNC(=O)Cn2nc(C)n(Cc3ccccc3)c2=O)o1,1.33
17,Cc1nn(C)c2ncc(CNCCc3ccccn3)cc12,4.13
18,COCCN1CCC2(CC1)CC(c1cccnc1)C(=O)N2C (configuration not stated),7.26
19,CC(C)NC(=O)c1ccc2c(c1)C(c1nc[nH]n1)CN2S(C)(=O)=O (configuration not stated),-132

row,SMILES,cytotoxicity at 10 µM [%]
1,Cc1nc(C)c(CC(=O)N2CCC(Oc3ccccc3)CC2)c(=O)[nH]1,1.98
2,c1ccc(-n2ncc(CN3CCCC3Cn3cccn3)n2)cc1 (configuration not stated),-2.73
3,CCOCC1CN(C(=O)c2ccncn2)Cc2cnn(CC)c21 (configuration not stated),-68.3
4,CC1CCN(CCCNS(=O)(=O)c2cccc(F)c2)CC1,-12.3
5,O=C(Nc1ccnn1Cc1ccccc1Cl)C1CCS(=O)(=O)C1 (configuration not stated),-3.95
6,COC1CCN(c2ccc(NC(=O)C3CC3)cc2C(F)(F)F)CC1,39.5
7,Cc1ccn(CCC(=O)NC(C)Cc2ccco2)n1 (configuration not stated),-4.1
8,Cc1n[nH]c(C2CN(C(=O)c3cc(C4CC4)on3)CCO2)n1 (configuration not stated),-9.63
9,CN(C)c1cc(CNC(=O)c2cn(-c3ccc(F)cc3)nn2)ccn1,11.5
10,CSCc1noc(CNC(=O)C2CCN(C3CCCCC3)CC2)n1,8.45
11,Cc1nn(C)c(C)c1CC(C)NC(=O)NCc1ccoc1C (configuration not stated),0.43
12,Cc1noc(C)c1CN1CCCC2(CCN(CC3CCCC3)C2)C1 (configuration not stated),-4.1
13,CCS(=O)(=O)N1CCc2nc(N3CCOCC3)nc(N(C)C)c2CC1,21.3
14,O=C(NCCc1cccs1)C1(N2CCCCC2)Cc2ccccc2C1,-4.86
15,CNC(=O)c1cc(C2CCCN2)n[nH]1 (configuration not stated),-11.9
16,Cc1nn(Cn2ccc(C(=O)N3CCC(C)CC3)n2)c(C)c1Cl,-2.36
17,O=C(Nc1cccc(C(F)F)c1)N[C@@H]1C=C[C@H](CO)C1,-4.81
18,Cc1ccc(-c2nc(CN3CCn4c(nnc4C4CC4)C3)co2)cc1,5.17
19,Cc1cc(N2CCC3(CCCN(CCO)C3=O)C2)nc2cc(Cl)ccc12 (configuration not stated),3.72
